Consider 97 compounds from ChEMBL document CHEMBL4513216, “Probing the Open Global Health Chemical Diversity Library for Multistage-Active Starting Points for Next-Generation Antimalarials” (ACS Infect Dis, 2020).

Structures are written as SMILES.

The data set can be described thus: Toxicity liver stage against HepG2, at 10uM. It counts as cell-based. Also on record: test concentration 10 uM, cell line HepG2-A16-CD81EGFP. Particulars: human, HepG2-A16-CD81EGFP cells; read-out: INHIBITION
An outline of the steps:
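Uninfected HepG2-A16-CD81EGFP cells, 3 × 10^3 per well, 1536-well, plated on prespotted compound at 10 μM final, parasite-free screening media added to match infected plates; puromycin 10 μM positive, DMSO 0.5% negative; run in parallel with 48 h PbLuc assay at 37 °C, 5% CO2; viability by CellTiter-Glo luminescence, normalized to controls.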
Regarding `CCNC(=O)C(C)NC(=O)Nc1ccccc1SCC` (configuration not stated), the cytotoxicity at 10 µM was -7.4%.

For the compound `O=C(c1cccnc1)N1C[C@H]2CC[C@@H](C1)N(Cc1cc(F)ccc1F)C2`, the cytotoxicity at 10 µM was -10.2%.

Regarding `OC1(CN2CCc3nnc(Cc4cccnc4)n3CC2)CCCNC1` (configuration not stated), the cytotoxicity at 10 µM was found to be 21.7%.

Take `Cc1oc(C(C)C)cc1C(=O)N1C[C@@H]2CC[C@H]1CN(C(=O)N(C)C)C2`: the cytotoxicity at 10 µM is -119%.

With `CCn1nc2c(cc1=O)CN(Cc1nc(CCOC)no1)CC2`, the cytotoxicity at 10 µM was -9.24%.

`COc1cccc2c1ccn2CC(=O)N1CCCC(C(=O)O)C1` (configuration not stated): the cytotoxicity at 10 µM came out at 6.28%.

Regarding `CC(=O)NCC(=O)NCC1Cn2nnc(-c3cccc(F)c3)c2CO1` (configuration not stated), the cytotoxicity at 10 µM was -6.77%.

With `COc1cccc(CNCc2ccccc2Cl)c1O`, the cytotoxicity at 10 µM is -13.2%.

On to `Cn1cc(Cl)cc1C(=O)N1CCN(CCc2cccs2)CC1`, for which the cytotoxicity at 10 µM is -11.8%.

Consider `Cn1ccc(-c2cc(C(=O)N3CCCCC3)c3ccccn23)n1`, for which the cytotoxicity at 10 µM is -45.7%.

Turning to `Fc1cccc(-n2cc(CN3CCCCC3CCn3ccnc3)cn2)c1` (configuration not stated), the cytotoxicity at 10 µM was -8.55%.

For the compound `Cc1c(Cc2ccccc2)c(O)nc2nc(N3CCOCC3)nn12`, the cytotoxicity at 10 µM amounted to 9.76%.

`Cc1cc(C(=O)N2CCc3nnc(N(C)C)cc3C2)c(C)n1C1CC1`: the cytotoxicity at 10 µM was found to be 1.56%.

On to `CCc1ccc(CN2CCNC(C(=O)N3CCN(C)CC3)C2)nc1` (configuration not stated), for which the cytotoxicity at 10 µM was found to be 7.68%.

Take `FCCOc1cccc(NCc2c[nH]nc2-c2cccnc2)c1`: the cytotoxicity at 10 µM was found to be 1.14%.

Consider `CNC(=O)c1cc2c(nc1N(C)C)CCN(S(=O)(=O)C1CC1)CC2`, for which the cytotoxicity at 10 µM was determined as 0.118%.

Consider `COc1ncccc1-c1nc(-c2ccccn2)nn1C1CCS(=O)(=O)C1` (configuration not stated), for which the cytotoxicity at 10 µM is -6.1%.

Take `COc1ccccc1C1CCN(C(=O)CN2C(=O)OC(C)(C)C2=O)CC1`: the cytotoxicity at 10 µM is 8.12%.

Regarding `COc1cnc(N2CCCN(Cc3ccc(F)cc3)CC2)nc1`, the cytotoxicity at 10 µM was -5.41%.

`CCOc1ccc(C#N)cc1NC(=O)N1CCCC(NC(=O)CC)C1` (configuration not stated): the cytotoxicity at 10 µM was found to be 0.711%.

Regarding `CC(C)c1nccn1CC(=O)Nc1ccnn1C(C)C(C)C` (configuration not stated), the cytotoxicity at 10 µM amounted to 1.11%.

For `CC[C@H](CO)NC(=O)c1coc(COc2ccccc2F)n1`, the cytotoxicity at 10 µM came to 5.21%.

As for `Cc1nn(C)cc1S(=O)(=O)N[C@@H]1CCC[C@@H](N2CCCC2)[C@@H]1O`, the cytotoxicity at 10 µM is -3.02%.

Consider `Cc1ccc2nc(C)c(C)c(C(=O)N3CCN(c4nccs4)CC3)c2c1`, for which the cytotoxicity at 10 µM came to 3.96%.

Regarding `CCCc1cc(C(=O)Nc2nc(SC)ns2)n(C)n1`, the cytotoxicity at 10 µM is 8.49%.

As to `O=C(c1ccco1)N1CCO[C@@H]2CN(c3ccccn3)CC[C@@H]2C1`, the cytotoxicity at 10 µM worked out at 9.43%.

With `C[S+]([O-])c1nncn1CC(=O)c1ccc(OC(F)F)cc1` (configuration not stated), the cytotoxicity at 10 µM is -8.56%.

For the compound `CC(C)(C)n1ncc2c(=O)[nH]c(N3CC(O)C3)nc21`, the cytotoxicity at 10 µM is -8.61%.

On to `Cc1[nH]/c(=N\C(=O)c2csc(NC3CC3)n2)sc1C`, for which the cytotoxicity at 10 µM is 37.4%.

For the compound `Cn1cc(C(=O)N2CCC(c3cc(CCO)n(C)n3)C2)cn1` (configuration not stated), the cytotoxicity at 10 µM is -0.0959%.

`COc1cc(C(=O)Nc2nc(C)no2)cc(Cl)c1OC`: the cytotoxicity at 10 µM was -4.29%.

Turning to `O=C(CCNS(=O)(=O)c1ccccc1)N1CCOC(c2ccccc2)C1` (configuration not stated), the cytotoxicity at 10 µM stood at 6.6%.

Consider `O=C(O)[C@@H]1CCN(C(=O)Cc2ccccn2)[C@@H]1c1ccc(F)cc1`, for which the cytotoxicity at 10 µM is 4.22%.

As to `COc1ccc(NC(=O)Nc2cnc(N3CCN(C)CC3)nc2)cc1Cl`, the cytotoxicity at 10 µM was -19.8%.

For the compound `CCN(CC)c1ccc(NS(=O)(=O)c2cnn(C)c2)cn1`, the cytotoxicity at 10 µM was -7.12%.

Turning to `COc1cc(NC(=O)NCc2cc(C)oc2C)cc(OC)c1`, the cytotoxicity at 10 µM turned out to be 5.24%.

Regarding `CCc1nsc(N2CCOC3(CCCC3)C2)n1`, the cytotoxicity at 10 µM is 6.05%.

Take `Cc1nc(CNC(C(=O)N2CCOCC2)c2ccccc2)cs1` (configuration not stated): the cytotoxicity at 10 µM was 7.33%.

Consider `CN(CCNC(=O)c1cnc(-c2ccccc2)nc1)S(C)(=O)=O`, for which the cytotoxicity at 10 µM was found to be 4.3%.

Consider `CCc1nc(CN(C)C2CCN(CCC(=O)N3CCCCC3)C2)no1` (configuration not stated), for which the cytotoxicity at 10 µM was -13.4%.

As for `CCCS(=O)(=O)NC(=O)c1ccc(-n2nc(C)cc2C)cc1`, the cytotoxicity at 10 µM stood at 1.36%.

On to `CCCC(=O)N1CCC(N2CC[C@@](O)(CCOC)[C@H](C)C2)CC1`, for which the cytotoxicity at 10 µM is -3.58%.

With `COc1ccccc1CNC(=O)CNCCn1cc(C)cn1`, the cytotoxicity at 10 µM is -1.9%.

Consider `Cc1ccc(C(=O)NC2CCN(CC(=O)N(C)c3ccccc3)CC2)o1`, for which the cytotoxicity at 10 µM was -3.73%.

As for `Cn1cccc1C(=O)N1CCCCC1c1ccn2ccnc2n1` (configuration not stated), the cytotoxicity at 10 µM was -28.2%.

On to `O=C(NCCc1nnc2n1CCC2)c1ccccc1OC1CCCC1`, for which the cytotoxicity at 10 µM was -2.27%.

Regarding `CN1CC(NC(=O)CCCc2cc(Cl)sc2Cl)CCC1=O` (configuration not stated), the cytotoxicity at 10 µM was -5.01%.

For `CC(C)c1nnsc1CNC(=O)C1CCN(C(C)C)CC1`, the cytotoxicity at 10 µM was -8.05%.

Turning to `CC(=O)NCC1CCN(c2cc(C(C)C)nc3ccnn23)CC1`, the cytotoxicity at 10 µM worked out at 6.64%.

For `CNc1nc(C2CCCN(C(=O)C3CCCCC3)C2)nc2c1CNCC2` (configuration not stated), the cytotoxicity at 10 µM was -1.85%.

For `CC(NC(=O)NCCCN1CCCCCC1=O)c1nncn1C` (configuration not stated), the cytotoxicity at 10 µM was -0.734%.

With `CO[C@H]1CC[C@H]2[C@H]1OCCN2Cc1ccc(F)cc1`, the cytotoxicity at 10 µM came to 7.34%.

`CNc1snc(C)c1C(=O)N1CCC(Nc2ccc(C)nn2)CC1`: the cytotoxicity at 10 µM is -8.27%.

Consider `Cc1ccc(NC(=O)c2nc(N3CCCCC3)ncc2Cl)cc1I`, for which the cytotoxicity at 10 µM was -0.906%.

As to `Cc1nc(CN2CCN(CCCc3nc4ccccc4o3)CC2)no1`, the cytotoxicity at 10 µM was determined as 9.13%.

For `Oc1cccc(CN2C[C@@H]3CC[C@H]2CN(Cc2ccc(F)cc2)C3)c1`, the cytotoxicity at 10 µM is -135%.

In the case of `COc1cc(OC)c2c(=O)oc(CC(O)CC(C)=O)cc2c1` (configuration not stated), the cytotoxicity at 10 µM stood at 5.73%.

As for `O=c1[nH]c(NCCO)nc2c1C1(CCCC1)Cc1ccccc1-2`, the cytotoxicity at 10 µM is 8.13%.

With `O=C(c1ccc2sccc2c1)N1CCC(C(=O)O)(n2cccn2)CC1`, the cytotoxicity at 10 µM was -2.77%.

Turning to `O=C(O)CN1CCC(C(F)(F)F)CC1`, the cytotoxicity at 10 µM was 17.2%.

As to `CS(=O)(=O)N1CCC(NC(=O)COc2ccccc2Cl)CC1`, the cytotoxicity at 10 µM was -1.99%.

In the case of `Cc1nn(C)c(Cl)c1C1CCCN1C(=O)c1cccc(C#N)c1` (configuration not stated), the cytotoxicity at 10 µM was -22%.

Regarding `Cc1cccc2c1nc(COCC(=O)O)n2-c1cnc(N)cn1`, the cytotoxicity at 10 µM came out at 0.238%.

As to `CN1CCC(NC(=O)C2CN(c3cncnc3)CCO2)CC1` (configuration not stated), the cytotoxicity at 10 µM was -32.5%.

On to `Cc1nc(CN(C)C(=O)c2cc(C)sc2NC(=O)C(C)(C)C)no1`, for which the cytotoxicity at 10 µM worked out at 3.81%.

Consider `COc1nc2c(cc1C(=O)N1CC[C@H](CO)[C@@H](O)C1)CCC2`, for which the cytotoxicity at 10 µM was -42.4%.

As to `CN(CCSc1nncn1CC(F)(F)F)c1ccccc1`, the cytotoxicity at 10 µM was -1.86%.

With `CCC(=O)NCc1cc(Br)c(OC)c(OC)c1`, the cytotoxicity at 10 µM is -0.0582%.

On to `CC(C)c1nnc(CCC(=O)N2CCCC(c3cnccn3)C2)o1` (configuration not stated), for which the cytotoxicity at 10 µM came to 1.88%.

For `CC(=O)N1CCC(NC[C@H]2Cn3c(-c4ccccc4)cnc3CO2)CC1`, the cytotoxicity at 10 µM is -5.04%.

On to `Cc1ccoc1C(=O)N1C[C@@H]2COC[C@]2(COCc2cccnc2)C1`, for which the cytotoxicity at 10 µM stood at 5.95%.

In the case of `CCc1nc(CN(C)C2CCN(CCNS(=O)(=O)CC)C2)no1` (configuration not stated), the cytotoxicity at 10 µM was -2.14%.

Turning to `Cc1ncsc1CCN(C)C(=O)c1ccc(Cn2cnnn2)cc1`, the cytotoxicity at 10 µM is -9.17%.

For the compound `CC(C)CN1C[C@H](COCc2ccccc2)Oc2ncccc2C1=O`, the cytotoxicity at 10 µM was -57.4%.

Regarding `CCOc1ccc(CNC2CCCN(c3cccnn3)C2)cc1OC` (configuration not stated), the cytotoxicity at 10 µM is -3.92%.

For the compound `Cc1ncsc1C(=O)N(C)Cc1ccsc1`, the cytotoxicity at 10 µM was -9.8%.

Consider `CC(=O)N1CCN(C(=O)CNc2c(C)cccc2OC(F)F)CC1`, for which the cytotoxicity at 10 µM came to 3.24%.

`CC(C)CCn1ccc(NC(=O)N2CCCC2CN2CCOCC2)n1` (configuration not stated): the cytotoxicity at 10 µM is -2.16%.

Consider `CNc1nc2c(c(C(=O)N3CCCC3)n1)CN(C(=O)CCSC)CC2`, for which the cytotoxicity at 10 µM was -114%.

With `Cc1cc(C(=O)N(C)C(C)CC(C)C)on1` (configuration not stated), the cytotoxicity at 10 µM was -4.6%.

For the compound `CC(C)NC(=O)N1CCC(c2nccn2C(C)C)CC1`, the cytotoxicity at 10 µM was -6.77%.

`COC(=O)CNCC1(O)CCCN(Cc2cccc(F)c2F)C1=O` (configuration not stated): the cytotoxicity at 10 µM is -6.87%.

Turning to `CC(=O)N1CCCC2(CCN(C(=O)c3nccnc3N)CC2)C1`, the cytotoxicity at 10 µM amounted to 3.47%.

On to `CC(CN1CCOCC1)NC(=O)NCc1cccs1` (configuration not stated), for which the cytotoxicity at 10 µM is -15.9%.

Take `COc1ccsc1C(=O)Nc1cc(Cl)c(=O)n(C)c1`: the cytotoxicity at 10 µM amounted to 2.05%.

`O=C1NCCCC1NC(=O)C1(c2cccc(Cl)c2)CCC1` (configuration not stated): the cytotoxicity at 10 µM was -2.09%.

Turning to `O=C(CN1CCS(=O)(=O)CC1)NC1CCCc2ccccc21` (configuration not stated), the cytotoxicity at 10 µM was -0.82%.

On to `CCOCC1CN(S(=O)(=O)c2cccc(C)c2)Cc2nccn2C1` (configuration not stated), for which the cytotoxicity at 10 µM was -108%.

Turning to `O=C1CO[C@H](c2ccc(NS(=O)(=O)c3ccccc3)cc2)[C@@H](CO)N1`, the cytotoxicity at 10 µM is 2.17%.

Take `CC(C)Cc1noc(CN2CCCC(CNS(N)(=O)=O)C2)n1` (configuration not stated): the cytotoxicity at 10 µM is -4.88%.

As to `CC(=O)Nc1cc(C(=O)Nc2cc(CC(C)(C)C)nn2C)ccc1F`, the cytotoxicity at 10 µM is 0.388%.

Turning to `CC1(C)OC(=O)N(CC(=O)N2CCC(c3ccccc3Cl)C2)C1=O` (configuration not stated), the cytotoxicity at 10 µM was -21.4%.

Turning to `N#Cc1ccc(N2CCCC2Cn2cccn2)nc1` (configuration not stated), the cytotoxicity at 10 µM turned out to be 6.55%.

Turning to `CCN1CCCC12CCN(Cc1cccnc1OC)CC2`, the cytotoxicity at 10 µM was 13.4%.

`CN(C)C(=O)CN1CCO[C@H]2CN(Cc3ccoc3)C[C@H]21`: the cytotoxicity at 10 µM is -108%.

Take `CNC(=O)[C@@H]1CN(C(=O)C2CCC2)C[C@H]1c1ccnc(N2CCCC2)n1`: the cytotoxicity at 10 µM is -3.21%.

`COc1ccc(C)cc1NC(=O)CNc1ccn(CC(N)=O)n1`: the cytotoxicity at 10 µM is -8.28%.
